According to ChEMBL document CHEMBL2177000, “Pharmacokinetic optimization of class-selective histone deacetylase inhibitors and identification of associated candidate predictive biomarkers of hepatocellular carcinoma tumor response” (J Med Chem, 2012):

Experiments:
Histone deacetylase 3 = Histone deacetylase 3 (Homo sapiens, UniProt O15379); test: Inhibition of HDAC3 using p53 (379 to 382 residues) based fluorogenic peptide substrate
[1] = Cmax in BALB/C mouse at 10 mg/kg, po or 2 mg/kg, iv by LC-MS/MS method; format: ADME, organism-based; conditions: BALB/C, in vivo
In short: (§1)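 Female-unspecified BALB/C nude mice (15−20 g, N = 16 per arm); iv bolus 2 mg/kg in 5% DMSO/40% PEG400/55% saline and/or oral gavage 10 mg/kg as 0.445% microcrystalline cellulose microsuspension. Blood sampled at nine (iv) or eight (po) time points into sodium heparin tubes; plasma by LC-MS/MS; noncompartmental analysis.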

Cytochrome P450 1A2 = target: T1, Cytochrome P450 1A2 (Homo sapiens, UniProt P05177); test: Inhibition of CYP1A2 in human liver microsomes in presence of NADPH by LC-MS/MS method; format: ADME, Microsome
T1 sequence (P05177 whole entry): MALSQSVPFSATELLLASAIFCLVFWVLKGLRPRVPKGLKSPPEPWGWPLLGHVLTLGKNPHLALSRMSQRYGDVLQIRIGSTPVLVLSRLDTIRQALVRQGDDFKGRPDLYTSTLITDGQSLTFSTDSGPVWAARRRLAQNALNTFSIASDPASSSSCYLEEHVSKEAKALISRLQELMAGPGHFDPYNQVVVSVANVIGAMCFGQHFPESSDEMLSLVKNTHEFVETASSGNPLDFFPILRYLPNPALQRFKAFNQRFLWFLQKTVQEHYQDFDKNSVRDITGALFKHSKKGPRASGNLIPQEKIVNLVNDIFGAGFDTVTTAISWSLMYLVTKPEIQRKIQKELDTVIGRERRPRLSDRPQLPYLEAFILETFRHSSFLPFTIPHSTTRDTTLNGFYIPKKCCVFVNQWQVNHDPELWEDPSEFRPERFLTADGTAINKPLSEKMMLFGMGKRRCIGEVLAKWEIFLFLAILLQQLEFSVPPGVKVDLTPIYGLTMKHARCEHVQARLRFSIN

Cytochrome P450 3A4 = Cytochrome P450 3A4 (Homo sapiens, UniProt P08684); test: Inhibition of CYP3A4 in human liver microsomes in presence of NADPH by LC-MS/MS method; format: ADME, Microsome
Cytochrome P450 3A4, sequence (P08684 whole entry): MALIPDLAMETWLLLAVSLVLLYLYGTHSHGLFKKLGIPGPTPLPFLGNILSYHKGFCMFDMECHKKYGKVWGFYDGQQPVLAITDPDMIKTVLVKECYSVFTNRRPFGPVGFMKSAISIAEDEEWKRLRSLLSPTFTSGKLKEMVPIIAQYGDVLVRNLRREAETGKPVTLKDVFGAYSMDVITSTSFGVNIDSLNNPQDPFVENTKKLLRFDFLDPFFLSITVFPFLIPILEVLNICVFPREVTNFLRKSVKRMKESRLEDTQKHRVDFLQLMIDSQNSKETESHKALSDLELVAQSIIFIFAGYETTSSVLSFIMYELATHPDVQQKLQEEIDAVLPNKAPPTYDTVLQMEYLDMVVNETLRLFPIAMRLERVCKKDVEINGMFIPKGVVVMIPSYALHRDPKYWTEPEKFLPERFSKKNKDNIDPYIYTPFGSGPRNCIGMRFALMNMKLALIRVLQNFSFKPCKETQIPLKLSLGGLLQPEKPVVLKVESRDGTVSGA

[2] = Half life in BALB/C mouse at 10 mg/kg, po or 2 mg/kg, iv by LC-MS/MS method; format: ADME, organism-based; conditions: BALB/C, in vivo; in short: as §1
Cytochrome P450 2C19 = Cytochrome P450 2C19 (Homo sapiens, UniProt P33261); test: Inhibition of CYP2C19 in human liver microsomes in presence of NADPH by LC-MS/MS method; format: ADME, Microsome
Cytochrome P450 2C19, sequence (P33261 whole entry, the tested form may be a part): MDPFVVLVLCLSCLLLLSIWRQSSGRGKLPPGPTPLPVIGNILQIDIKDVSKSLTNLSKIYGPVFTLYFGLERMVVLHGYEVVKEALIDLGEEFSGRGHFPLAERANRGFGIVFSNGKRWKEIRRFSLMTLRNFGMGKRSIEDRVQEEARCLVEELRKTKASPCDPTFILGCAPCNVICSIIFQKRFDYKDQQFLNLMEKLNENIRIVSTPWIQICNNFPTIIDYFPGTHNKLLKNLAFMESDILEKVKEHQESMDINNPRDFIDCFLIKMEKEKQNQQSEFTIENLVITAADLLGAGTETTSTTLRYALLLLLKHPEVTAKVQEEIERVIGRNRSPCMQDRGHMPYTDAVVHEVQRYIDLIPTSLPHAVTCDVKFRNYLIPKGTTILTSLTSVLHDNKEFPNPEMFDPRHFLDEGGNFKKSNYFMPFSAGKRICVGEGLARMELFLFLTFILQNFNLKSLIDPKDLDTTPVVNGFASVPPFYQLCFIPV

[3] = target: T2, Protein deacetylase HDAC6 (Homo sapiens, UniProt Q9UBN7); test: Inhibition of HDAC6 using p53 (379 to 382 residues) based fluorogenic peptide substrate
T2 sequence (Q9UBN7 whole entry): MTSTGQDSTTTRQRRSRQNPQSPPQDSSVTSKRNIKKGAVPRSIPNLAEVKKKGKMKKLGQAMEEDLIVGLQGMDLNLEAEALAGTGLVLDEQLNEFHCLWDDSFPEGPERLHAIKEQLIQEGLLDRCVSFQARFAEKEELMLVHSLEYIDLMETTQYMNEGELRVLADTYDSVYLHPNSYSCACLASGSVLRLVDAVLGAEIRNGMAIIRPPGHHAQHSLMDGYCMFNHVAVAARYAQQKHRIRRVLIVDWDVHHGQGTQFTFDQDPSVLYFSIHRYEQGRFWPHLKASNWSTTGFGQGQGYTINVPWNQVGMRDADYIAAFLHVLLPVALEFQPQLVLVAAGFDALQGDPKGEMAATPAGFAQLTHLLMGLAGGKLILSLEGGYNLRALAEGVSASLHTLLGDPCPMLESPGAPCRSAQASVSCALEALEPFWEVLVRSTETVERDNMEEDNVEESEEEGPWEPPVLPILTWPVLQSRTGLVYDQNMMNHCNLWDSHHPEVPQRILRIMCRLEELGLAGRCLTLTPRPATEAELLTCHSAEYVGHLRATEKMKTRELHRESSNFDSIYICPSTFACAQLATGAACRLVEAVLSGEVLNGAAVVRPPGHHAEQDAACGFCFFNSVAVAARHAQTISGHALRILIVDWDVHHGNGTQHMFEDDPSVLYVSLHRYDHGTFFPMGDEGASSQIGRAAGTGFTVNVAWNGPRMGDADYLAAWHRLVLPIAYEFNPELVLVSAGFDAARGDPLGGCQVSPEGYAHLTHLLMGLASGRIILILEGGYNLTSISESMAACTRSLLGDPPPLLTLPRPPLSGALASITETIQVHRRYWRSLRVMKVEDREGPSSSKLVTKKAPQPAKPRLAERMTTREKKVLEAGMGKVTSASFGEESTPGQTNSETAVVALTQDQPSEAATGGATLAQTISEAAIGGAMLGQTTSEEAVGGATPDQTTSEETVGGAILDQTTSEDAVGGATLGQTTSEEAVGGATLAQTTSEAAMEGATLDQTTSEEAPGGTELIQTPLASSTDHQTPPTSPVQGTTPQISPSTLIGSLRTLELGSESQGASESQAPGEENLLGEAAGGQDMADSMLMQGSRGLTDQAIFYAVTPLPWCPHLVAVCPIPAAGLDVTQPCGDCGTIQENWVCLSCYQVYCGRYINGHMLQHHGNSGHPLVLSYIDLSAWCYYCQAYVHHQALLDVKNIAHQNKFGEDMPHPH

Cytochrome P450 2C9 = Cytochrome P450 2C9 (Homo sapiens, UniProt P11712); test: Inhibition of CYP2C9 in human liver microsomes in presence of NADPH by LC-MS/MS method; format: ADME, Microsome
Cytochrome P450 2C9, sequence (P11712 whole entry): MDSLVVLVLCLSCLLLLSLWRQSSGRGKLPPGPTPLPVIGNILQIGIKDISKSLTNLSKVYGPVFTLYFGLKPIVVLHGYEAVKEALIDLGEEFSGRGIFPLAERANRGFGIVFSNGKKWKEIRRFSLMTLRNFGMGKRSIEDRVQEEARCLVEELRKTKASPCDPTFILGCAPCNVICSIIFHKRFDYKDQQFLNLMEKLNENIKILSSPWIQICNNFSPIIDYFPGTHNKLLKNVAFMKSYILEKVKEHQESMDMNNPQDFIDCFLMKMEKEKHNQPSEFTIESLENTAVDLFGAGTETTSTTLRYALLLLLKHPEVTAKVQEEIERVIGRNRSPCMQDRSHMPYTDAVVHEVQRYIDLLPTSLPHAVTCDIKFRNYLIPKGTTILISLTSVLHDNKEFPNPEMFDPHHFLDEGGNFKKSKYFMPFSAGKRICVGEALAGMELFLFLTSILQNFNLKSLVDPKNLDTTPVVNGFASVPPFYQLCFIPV

[4] = Tmax in BALB/C mouse at 10 mg/kg, po or 2 mg/kg, iv by LC-MS/MS method; format: ADME, organism-based; conditions: BALB/C, in vivo
In short: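 Single-dose PK: iv bolus 2 mg/kg in 5% DMSO/40% PEG400/55% saline and/or oral gavage 10 mg/kg as 0.445% microcrystalline cellulose microsuspension; BALB/C nude mice (15−20 g, N = 16 per arm) or male Sprague−Dawley rats (250 ± 20 g, N = 3). Blood at eight (po) or nine (iv) time points into sodium heparin, plasma by LC-MS/MS, noncompartmental analysis.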

[5] = AUC in BALB/C mouse at 10 mg/kg, po or 2 mg/kg, iv by LC-MS/MS method; format: ADME, organism-based, Plasma; conditions: BALB/C, plasma; in short: as §1
[6] = Clearance in BALB/C mouse at 10 mg/kg, po or 2 mg/kg, iv by LC-MS/MS method; format: ADME, organism-based; conditions: in vivo; in short: as §1
[7] = target: Histone deacetylase (Homo sapiens) (UniProt Q13547+O15379+Q9UBN7+Q92769+Q9UQL6+Q8WUI4+Q9BY41+Q96DB2+P56524+Q9UKV0+Q969S8); test: Inhibition of Class 1 histone deacetylase in human HeLa cells assessed as induction in p21 protein expression at 3 uM incubated for 16 hrs by luciferase reporter gene assay relative to HDAC inhibitor entinostat; format: cell-based; parameters: scale not given: the % may be the effect or the level left

Histone deacetylase 3, sequence (O15379 whole entry, the tested form may be a part): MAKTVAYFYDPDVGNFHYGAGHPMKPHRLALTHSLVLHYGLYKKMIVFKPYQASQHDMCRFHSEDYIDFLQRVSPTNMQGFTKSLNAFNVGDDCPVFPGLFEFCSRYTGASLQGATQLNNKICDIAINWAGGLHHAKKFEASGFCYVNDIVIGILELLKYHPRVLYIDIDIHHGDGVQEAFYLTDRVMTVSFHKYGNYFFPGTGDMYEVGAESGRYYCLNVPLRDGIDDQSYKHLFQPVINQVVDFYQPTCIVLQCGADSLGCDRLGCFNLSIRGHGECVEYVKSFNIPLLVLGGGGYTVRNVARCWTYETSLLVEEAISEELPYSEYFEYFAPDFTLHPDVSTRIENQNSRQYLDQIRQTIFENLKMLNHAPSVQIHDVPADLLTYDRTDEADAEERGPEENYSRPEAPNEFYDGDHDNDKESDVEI

| IC50 (Histone deacetylase 3) | Cmax [1] | IC50 (Cytochrome P450 1A2) | IC50 (Cytochrome P450 3A4) | half-life [2] | IC50 (Cytochrome P450 2C19) | IC50 [3] | IC50 (Cytochrome P450 2C9) | Tmax [4] | AUC [5] | clearance [6] | Activity [7] | SMILES |
| --- | --- | --- | --- | --- | --- | --- | --- | --- | --- | --- | --- | --- |
| 0.2 µM | 0.45 µg/mL | 50 µM | 21 µM | 6.2 h | 43 µM | > 30 µM | 23 µM | 1 h | 2.54 µg·h/mL | 3.48 L/h/kg | – | CN1C[C@@H](C(=O)Nc2ccc(Cl)cc2)[C@H](c2ccc(/C=C/C(=O)Nc3ccccc3N)cc2)C1 |
| 0.23 µM | – | 42 µM | 14 µM | – | 43 µM | > 30 µM | 29 µM | – | – | – | – | CN1C[C@H](C(=O)Nc2ccc(Cl)cc2)[C@@H](c2ccc(/C=C/C(=O)Nc3ccccc3N)cc2)C1 [listing 1 of 2 here] |
| 0.23 µM | 0.828 µg/mL | 28 µM | 4 µM | 3.4 h | 21 µM | > 30 µM | 13 µM | 2 h | 3.57 µg·h/mL | 1.38 L/h/kg | 130% | CN1C[C@H](C(=O)Nc2ccc(Cl)cc2)[C@@H](c2ccc(/C=C/C(=O)Nc3ccccc3N)cc2F)C1 (racemic) |
| – | – | – | – | – | – | – | – | – | – | – | 257% | CN1C[C@H](C(=O)Nc2ccc(Cl)cc2)[C@@H](c2ccc(/C=C/C(=O)Nc3ccccc3N)cc2)C1 [listing 2 of 2 here] |
